# Legend:
# [1] = system: Mycobacterium tuberculosis; test: Antitubercular activity against Mycobacterium tuberculosis H37Rv after 4 days by microplate alamar blue assay; type: functional; settings: 96 h
# In short: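 M. tuberculosis H37Rv (ATCC 27294) in BACTEC 12B medium by MABA; 10 twofold dilutions, usually 100 to 0.19 µg/mL; final titer as printed; 37 °C, Alamar Blue added from day 4 once control wells turned pink, read 24 h later (ex 530/em 590 nm). MIC: lowest concentration giving 90% fluorescence reduction vs controls, taken as IC90 from dose-response curve fit.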
# [2] = Selectivity index, ratio of IC50 for african green monkey Vero cells to IC90 for Mycobacterium tuberculosis H37Rv; type: toxicity, cell-based; settings: read-out: Selectivity Index
# In short: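 SI = VERO cell IC50 / M. tuberculosis H37Rv MIC. VERO cells exposed 72 h at concentrations up to 10x the H37Rv MIC; viability by MTT (CellTiter 96); IC50 from dose-response curve fit. MIC from MABA against H37Rv in BACTEC 12B medium, 37 °C, 90% fluorescence reduction defining IC90.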
SMILES,IC90 [1],selectivity ratio [2]
CN1C(=O)/C(=N\NC(=S)Nc2ccccc2)c2cc(OC(F)(F)F)ccc21,> 100 µg/mL,
Cc1ccc(NC(=S)N/N=C2\C(=O)Nc3ccc(C)cc32)cc1,> 100 µg/mL,
C=CCNC(=S)N/N=C1\C(=O)N(C)c2ccc(C)cc21,> 100 µg/mL,
CNC(=S)N/N=C1\C(=O)N(C)c2ccc(C)cc21,> 100 µg/mL,
O=C1/C(=N\NC(=S)Nc2ccc(Br)cc2)c2cc(OC(F)(F)F)ccc2N1CN1CCOCC1,3.03 µg/mL,2.46
O=C1/C(=N\NC(=S)Nc2ccc([N+](=O)[O-])cc2)c2cc(OC(F)(F)F)ccc2N1CN1CCOCC1,> 100 µg/mL,
CNC(=S)N/N=C1\C(=O)Nc2ccc(C)cc21,> 100 µg/mL,
Cc1ccc2c(c1)/C(=N/NC(=S)Nc1ccc(Cl)cc1)C(=O)N2C,> 100 µg/mL,
CNC(=S)N/N=C1\C(=O)N(CN2CCOCC2)c2ccc(OC(F)(F)F)cc21,> 100 µg/mL,
CCNC(=S)N/N=C1\C(=O)N(CN2CCOCC2)c2ccc(OC(F)(F)F)cc21,> 100 µg/mL,
Cc1ccc2c(c1)/C(=N/NC(=S)NCc1ccccc1)C(=O)N2C,> 100 µg/mL,
Cc1ccc2c(c1)/C(=N/NC(=S)Nc1ccc(F)cc1)C(=O)N2C,> 100 µg/mL,
CN1C(=O)/C(=N\NC(=S)Nc2ccc(Cl)cc2)c2cc(OC(F)(F)F)ccc21,> 100 µg/mL,
Cc1ccc(NC(=S)N/N=C2\C(=O)N(CN3CCOCC3)c3ccc(OC(F)(F)F)cc32)cc1,> 100 µg/mL,
CN1C(=O)/C(=N\NC(=S)Nc2ccc(Br)cc2)c2cc(OC(F)(F)F)ccc21,> 100 µg/mL,
Cc1ccc2c(c1)/C(=N/NC(=S)Nc1ccccc1)C(=O)N2C,> 100 µg/mL,
Cc1ccc(NC(=S)N/N=C2\C(=O)N(C)c3ccc(C)cc32)cc1,> 100 µg/mL,
CN1C(=O)/C(=N\NC(=S)Nc2ccc(F)cc2)c2cc(OC(F)(F)F)ccc21,> 100 µg/mL,
O=C1/C(=N\NC(=S)NC2CCCCC2)c2cc(OC(F)(F)F)ccc2N1CN1CCOCC1,5.69 µg/mL,4.12
O=C1/C(=N\NC(=S)NCc2ccccc2)c2cc(OC(F)(F)F)ccc2N1CN1CCOCC1,> 100 µg/mL,
O=C1/C(=N\NC(=S)Nc2ccccc2)c2cc(OC(F)(F)F)ccc2N1CN1CCOCC1,> 100 µg/mL,
CCCCNC(=S)N/N=C1\C(=O)N(CN2CCOCC2)c2ccc(OC(F)(F)F)cc21,> 100 µg/mL,
Cc1ccc2c(c1)/C(=N/NC(=S)Nc1ccc(Br)cc1)C(=O)N2,> 100 µg/mL,

SMILES,IC90 [1],selectivity ratio [2]
Cc1ccc2c(c1)/C(=N/NC(=S)NC1CCCCC1)C(=O)N2C,> 100 µg/mL,
C=CCNC(=S)N/N=C1\C(=O)N(C)c2ccc(OC(F)(F)F)cc21,> 100 µg/mL,
CCCCNC(=S)N/N=C1\C(=O)N(C)c2ccc(OC(F)(F)F)cc21,> 100 µg/mL,
Cc1ccc2c(c1)/C(=N/NC(=S)Nc1ccccc1Br)C(=O)N2C,> 100 µg/mL,
Cc1ccc2c(c1)/C(=N/NC(=S)Nc1ccc([N+](=O)[O-])cc1)C(=O)N2C,> 100 µg/mL,
CNC(=S)N/N=C1\C(=O)N(C)c2ccc(OC(F)(F)F)cc21,> 100 µg/mL,
CN1C(=O)/C(=N\NC(=S)NC2CCCCC2)c2cc(OC(F)(F)F)ccc21,> 100 µg/mL,
CN1C(=O)/C(=N\NC(=S)NCc2ccccc2)c2cc(OC(F)(F)F)ccc21,> 100 µg/mL,
O=C1Nc2ccc(OC(F)(F)F)cc2/C1=N/NC(=S)Nc1ccccc1,> 100 µg/mL,
Cc1ccc(NC(=S)N/N=C2\C(=O)Nc3ccc(OC(F)(F)F)cc32)cc1,> 100 µg/mL,
O=C1Nc2ccc(OC(F)(F)F)cc2/C1=N/NC(=S)Nc1ccc(F)cc1,1.55 µg/mL,1.64
Cc1ccc2c(c1)/C(=N/NC(=S)Nc1cccc(Br)c1)C(=O)N2,1.49 µg/mL,0.473
O=C1Nc2ccc(OC(F)(F)F)cc2/C1=N/NC(=S)NCc1ccccc1,> 100 µg/mL,
CCCCNC(=S)N/N=C1\C(=O)N(C)c2ccc(C)cc21,> 100 µg/mL,
Cc1ccc2c(c1)/C(=N/NC(=S)NCc1ccccc1)C(=O)N2,> 100 µg/mL,
CNC(=S)N/N=C1\C(=O)Nc2ccc(OC(F)(F)F)cc21,> 100 µg/mL,
C=CCNC(=S)N/N=C1\C(=O)Nc2ccc(OC(F)(F)F)cc21,> 100 µg/mL,
O=C1Nc2ccc(OC(F)(F)F)cc2/C1=N/NC(=S)Nc1ccc(Br)cc1,1.53 µg/mL,3.77
CCNC(=S)N/N=C1\C(=O)N(C)c2ccc(C)cc21,> 100 µg/mL,
C=CCNC(=S)N/N=C1\C(=O)Nc2ccc(C)cc21,> 100 µg/mL,
O=C1Nc2ccc(OC(F)(F)F)cc2/C1=N/NC(=S)Nc1ccc(Cl)cc1,1.52 µg/mL,4.2
Cc1ccc(NC(=S)N/N=C2\C(=O)N(C)c3ccc(OC(F)(F)F)cc32)cc1,> 100 µg/mL,
O=C1Nc2ccc(OC(F)(F)F)cc2/C1=N/NC(=S)NC1CCCCC1,> 100 µg/mL,

SMILES,IC90 [1],selectivity ratio [2]
CCCCNC(=S)N/N=C1\C(=O)Nc2ccc(C)cc21,0.911 µg/mL,4.82
Cc1ccc2c(c1)/C(=N/NC(=S)Nc1ccc(F)cc1)C(=O)N2,1.59 µg/mL,< 0.123
Cc1ccc2c(c1)/C(=N/NC(=S)Nc1ccccc1)C(=O)N2,1.43 µg/mL,0.742
CCNC(=S)N/N=C1\C(=O)N(C)c2ccc(OC(F)(F)F)cc21,> 100 µg/mL,
CCNC(=S)N/N=C1\C(=O)Nc2ccc(C)cc21,> 100 µg/mL,
O=C1/C(=N\NC(=S)Nc2ccc(Cl)cc2)c2cc(OC(F)(F)F)ccc2N1CN1CCOCC1,3.04 µg/mL,3.19
Cc1ccc2c(c1)/C(=N/NC(=S)NC1CCCCC1)C(=O)N2,0.795 µg/mL,1.98
Cc1ccc2c(c1)/C(=N/NC(=S)Nc1ccc(Br)cc1)C(=O)N2C,> 100 µg/mL,
CN1C(=O)/C(=N\NC(=S)Nc2ccc([N+](=O)[O-])cc2)c2cc(OC(F)(F)F)ccc21,> 100 µg/mL,
Cc1ccc2c(c1)/C(=N/NC(=S)Nc1ccc(Cl)cc1)C(=O)N2,3.57 µg/mL,3.46
COc1ccc(NC(=S)N/N=C2\C(=O)N(CN3CCOCC3)c3ccc(OC(F)(F)F)cc32)cc1,> 100 µg/mL,
C=CCNC(=S)N/N=C1\C(=O)N(CN2CCOCC2)c2ccc(OC(F)(F)F)cc21,> 100 µg/mL,
O=C1/C(=N\NC(=S)Nc2ccc(F)cc2)c2cc(OC(F)(F)F)ccc2N1CN1CCOCC1,3.06 µg/mL,0.784
Cc1ccc2c(c1)/C(=N/NC(=S)Nc1cccc(Br)c1)C(=O)N2C,> 100 µg/mL,
COc1ccc(NC(=S)N/N=C2\C(=O)Nc3ccc(OC(F)(F)F)cc32)cc1,> 100 µg/mL,
CCCCNC(=S)N/N=C1\C(=O)Nc2ccc(OC(F)(F)F)cc21,> 100 µg/mL,
CCNC(=S)N/N=C1\C(=O)Nc2ccc(OC(F)(F)F)cc21,> 100 µg/mL,
Cc1ccc2c(c1)/C(=N/NC(=S)Nc1ccccc1Br)C(=O)N2,> 100 µg/mL,
Cc1ccc2c(c1)/C(=N/NC(=S)Nc1ccc([N+](=O)[O-])cc1)C(=O)N2,> 100 µg/mL,
O=C1Nc2ccc(OC(F)(F)F)cc2/C1=N/NC(=S)Nc1ccc([N+](=O)[O-])cc1,> 100 µg/mL,
CO[C@H]1/C=C/O[C@@]2(C)Oc3c(C)c(O)c4c(O)c(c(/C=N/N5CCN(C)CC5)c(O)c4c3C2=O)NC(=O)/C(C)=C\C=C\[C@H](C)[C@H](O)[C@@H](C)[C@@H](O)[C@@H](C)[C@H](OC(C)=O)[C@@H]1C [RIFAMPIN],,> 800

# From ChEMBL document CHEMBL1144242, “Synthesis and antituberculosis activity of 5-methyl/trifluoromethoxy-1H-indole-2,3-dione 3-thiosemicarbazone derivatives” (Bioorg Med Chem, 2008)
